High-throughput results: PubChem BioAssay, several laboratories
Sampled rows, rich in hits. Any-hit rate of the full collection: about 3.7%.
Myeloid diff MLP = myeloid differentiation induction; calls only at 10 µM; 1% of 360,000 active; ER-HoxA9 myeloid progenitors, lysozyme-GFP differentiation, flow cytometry;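 active = normalized GFP-positive differentiation at or above the plate's own cutoff, the solvent-only control mean plus 3 SD; inconclusive = no clear call, values can overlap the other calls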;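 note: cells exposed to compound for four days before flow analysis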
Exocytosis inh = lytic granule exocytosis inhibition; inhibition, % at 10 µM; 0.66% of 360,000 active; TALL-104 LAMP-1 surface exposure, flow cytometry; cells stimulated with thapsigargin and PMA;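 active = inhibition above about 55%, limit read from the data; inconclusive = no clear call, values can overlap the other calls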
MC4R barr agon = human MC4R agonism via beta-arrestin; U2OS MC4R beta-arrestin complementation, luminescence; percent of melanotan II response, DMSO zero; activation, % at 8.9 µM; 0.98% of 360,000 active; AID 540308;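 active = activation above a per-plate cutoff, the mean activation of sample wells on that plate plus 3 SD, cut at about 8% in these data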
Target sequence (P32245 whole entry, looked up): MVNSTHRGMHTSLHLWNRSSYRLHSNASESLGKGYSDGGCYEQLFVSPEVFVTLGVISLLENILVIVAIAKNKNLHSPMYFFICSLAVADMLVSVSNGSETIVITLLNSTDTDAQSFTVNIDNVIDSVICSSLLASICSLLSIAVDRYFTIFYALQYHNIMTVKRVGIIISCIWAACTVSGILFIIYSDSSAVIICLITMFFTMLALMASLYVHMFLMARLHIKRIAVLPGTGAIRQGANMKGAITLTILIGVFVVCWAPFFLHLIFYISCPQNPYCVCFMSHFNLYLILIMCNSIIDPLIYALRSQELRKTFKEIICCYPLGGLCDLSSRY
MC4R antagonist = blocks human MC4R cAMP signaling; MC4R-expressing cells, MTII-stimulated cAMP, LANCE TR-FRET; AID 540295; P32245; inhibition, % at 6.5 µM; 0.48% of 360,000 active;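 active = inhibition above its plate's cutoff, the mean of tested wells on that plate plus 3 SD, cut at about 29% in these data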
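Assay system: U2OS-MC4R stable cell line; Also added: Melanotan II; Technique: Eu-cAMP/anti-cAMP TR-FRET, emission 671 nm; Times: 30-min compound, 1-h challenge, 1-h detection, room temperature.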
EBI2 antag = blocks human EBI2 receptor beta-arrestin signaling; P32249; EBI2 beta-arrestin recruitment, luminescence, 7a,25-OHC stimulated; inhibition, % at 5 µM; 0.81% of 360,000 active; AID 651636; in the data active = inhibition above about 38%;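 note: enzyme fragment complementation signal reports receptor beta-arrestin coupling in cells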
Large screens that a line does not name were inactive.

COc1cccc(C2CC(c3cccs3)=NN2C(=O)CSC2=NN3CCCC(=O)N=C3S2)c1OC (stereo not drawn)	Myeloid diff MLP active
Cc1ccc(-n2nc3c(=O)n(CC(=O)NC(C)CCc4ccccc4)nc(C)c3c2C)cc1 (stereo not drawn)	Myeloid diff MLP inconclusive
Cc1nc(-c2ccc(F)cc2)c(CC(=O)Nc2ccc(C)c(S(=O)(=O)N3CCOCC3)c2)s1	none
CCC(C)N1C(=O)/C(=C/c2c(NCCCOC(C)C)nc3c(C)cccn3c2=O)SC1=S (stereo not drawn)	Myeloid diff MLP active
COc1ccc(-n2nc3c(N4CCC(C(=O)N5CCC(C)CC5)CC4)nnc(C)c3c2C)cc1	Myeloid diff MLP active
Cc1ccc(NC(=O)c2oc3ccccc3c2NC(=O)c2ccc3c(c2)OCO3)cc1	Myeloid diff MLP active
O=c1[nH]n2c(=O)c3c([nH]c2c1N=Nc1cccc(Cl)c1)CCCC3	none
CCn1nc(NC(=O)COC)c2cc3cccc(C)c3nc21	none
CCCCN(C(=O)COC(=O)C1(c2ccccc2)CC1)c1c(N)n(CCC)c(=O)[nH]c1=O	none
Cc1ccc(NC(=O)CC(NCC2CCCO2)C(=O)O)cc1C (stereo not drawn)	none
C#CCOCCOCCOCCNc1nc(N2CCOCC2)nc(N2CCN(C(=O)CCCCCCCCCCNC(=O)[C@H]([C@@H](C)CC)n3cc(CCCCN=C(N)N)nn3)CC2)n1	none
COc1cc([N+](=O)[O-])ccc1-c1ccc(/C=N/NC(N)=O)o1	Myeloid diff MLP active
CCc1nc2c(OCc3ccc(Cl)cc3)cccn2c1N(C)C(=O)c1ccc(C)cc1	none
COc1cccc2[nH]c3c(N4CCCCC4)ncnc3c12	Exocytosis inh 69
CCCc1c(C(=O)N/N=C/c2ccccc2C(F)(F)F)nnn1-c1nonc1N	none
CCC(C)(C)NC(=O)C(c1ccc(F)cc1)N(Cc1cccs1)C(=O)c1cnccn1 (stereo not drawn)	none
CSc1nsc(/C=C/Nc2ccc(O)cc2C)c1C#N	Myeloid diff MLP active
CC(=O)OCCNc1cc(Sc2nc3ccccc3[nH]2)c2nonc2c1[N+](=O)[O-]	Myeloid diff MLP active, EBI2 antag 59
O=C(c1ccc([N+](=O)[O-])cc1Cl)N1CCN(Cc2ccccc2)CC1	none
C=CCOc1c(Br)cc(/C=C2/C(=O)ON=C2C)cc1OC	none
N#C/C(=C\c1ccc(N2CCOCC2)o1)c1ccccc1	Exocytosis inh 62.6 (no result: Myeloid diff MLP)
COc1ccccc1S(=O)(=O)N(C)C[C@@H]1OCc2cn(nn2)CCCC(=O)N([C@@H](C)CO)C[C@H]1C	none
Cn1nc(C(=O)NNC(=O)CCc2ccccc2Cl)c2ccccc2c1=O	Myeloid diff MLP active
NC(N)=N/N=C/c1ccc(OCc2ccc(Cl)cc2)cc1	Exocytosis inh 73
C/C(=C(/CCO)SSCC1CCCO1)N(C=O)Cc1cnc(C)nc1N (stereo not drawn)	Myeloid diff MLP active
COc1ccc(C(c2nnnn2CCc2ccccc2)N2CCN(C3CCCC3)CC2)cc1 (stereo not drawn)	none
CN(C(=O)COc1ccccc1C(=O)NCCOc1ccccc1)c1ccccc1	Myeloid diff MLP inconclusive, Exocytosis inh 67
COC(=O)C1=C(C(=O)OC)SC2(S1)C(C(=O)OC)=C(C(=O)OC)SC1=C2c2cc(C)ccc2NC1(C)C	MC4R antagonist 53
CC(C)(C)c1ccc(C(=O)NNC(=O)CCc2ccccc2)cc1	Myeloid diff MLP active
Cc1[nH]c2ccccc2c1/C=N/Nc1nc(Nc2ccccc2)nc(N2CCOCC2)n1	Myeloid diff MLP active
Cc1cccc(C)c1NC(=O)[C@@]1(CC(=O)O)CC(/C=C/c2ccccc2)=NO1	none
N#CCc1ccc(C(=O)c2ccccc2F)s1	Myeloid diff MLP active
COc1ccc(CCC(=O)O)c(C(CC(=O)O)C(=O)O)c1OS(=O)(=O)c1ccc(C)cc1 (stereo not drawn)	none
COc1cc(NC(=O)c2n[nH]c(=O)c3ccccc23)cc(OC)c1	none
CC(=O)N/C(=C\c1ccc(C)o1)C(=O)NCc1ccccc1	none
Cc1ccc2nc(NCCc3ccccc3)c3nncn3c2c1	none
CCCNC(=O)C1(C)CCN(C(=O)c2sccc2C)C1 (stereo not drawn)	none
Cc1ccc(S(=O)(=O)NCC(=O)OCC(=O)N2N=C(c3ccc(Cl)cc3)CC2c2ccco2)cc1C (stereo not drawn)	MC4R barr agon 9.2
CN1CCc2nc3sc(C(=O)C45CC6CC(CC(C6)C4)C5)c(N)c3cc2C1	MC4R barr agon 12
CN(C)C(=O)c1cc(C(=O)Cc2ccccc2)c[nH]1	none
C(=C\c1ccc2ccccc2n1)/c1ccccc1	none
Cc1cc(C)c(C(=O)/C=C/c2ccco2)c(=O)[nH]1	Myeloid diff MLP active
COCC(COS(N)(=O)=O)Cc1ccccc1 (stereo not drawn)	none
CCOc1cc(/C=N/NC(N)=S)cc(Br)c1OCc1ccccc1C	EBI2 antag 47
O=S(=O)(NCc1ccc(C(F)(F)F)cc1)c1ccc(-n2cnnn2)cc1	Myeloid diff MLP active
OCCN1CCN(C2Cc3cc(Cl)ccc3Sc3ccc(Cl)cc32)CC1 (stereo not drawn) (tested in a mixture with another compound)	MC4R barr agon 9.3
COc1ccc(N(Cc2cc3cccc(C)c3[nH]c2=O)S(=O)(=O)c2ccc(OC)cc2)cc1	Myeloid diff MLP active
Cc1cc(Cl)ccc1OC(C)C(=O)NCCCCc1ccccc1 (stereo not drawn)	MC4R barr agon 9.0
c1ccc(-c2noc(-c3cccnc3)n2)nc1	Myeloid diff MLP active
COc1ccc(S(=O)(=O)NNC(=O)c2ccc(-n3c(C)ccc3C)cc2)cc1	none
O=C(c1ccco1)N1CCN(C(=S)Nc2ccc(Br)cc2Cl)CC1	none
CCCCCCC(=O)N(O)C1CC(=O)N(c2ccc(Br)cc2)C1=O (stereo not drawn)	Exocytosis inh 102.9
Cc1cc(NC(=O)CSc2nc(C(C)C)nc3sc4c(c23)CCCC4)no1	MC4R barr agon 8.5
Cc1c(Cl)c([N+](=O)[O-])nn1CC(=O)N1CCN(C23CC4CC(CC(C4)C2)C3)CC1	none
Cc1ccccc1OCC(=O)Nc1c2c(nn1C(C)(C)C)CS(=O)(=O)C2	Myeloid diff MLP active
CCc1ccc(C(C#N)=CC=Cc2ccccc2)cc1	none
O=c1oc2cc(O)ccc2cc1-c1nc2c(s1)CCc1ccccc1-2	Myeloid diff MLP active
O=C(Nc1ccc(Cl)c(-c2nc3ccccc3[nH]2)c1)c1ccc2c(c1)OCO2	Myeloid diff MLP active
O=[N+]([O-])c1cc(Cl)ccc1Sc1cccc2cccnc12	MC4R barr agon 8.8
COc1ccc(CNC(=S)Nc2cccc(OC)c2)cc1	none
Cc1c([N+](=O)[O-])cc(N2C(=O)C=CC2=O)cc1[N+](=O)[O-]	none
CCc1ccc2c(c1)/C(=N/N(C)C(=S)NC)C(=O)N2	none
O=C(COC(=O)c1cccs1)NCC1CCCO1 (stereo not drawn)	none
O=C(c1ccc2c(c1)OCO2)N1CCN(S(=O)(=O)c2ccccc2)CC1	none
COc1ccc([C@@H]2[C@@H]3C(=O)N(C(C)(C)C)C(=O)[C@@H]3[C@]3(C)C(=O)N(c4ccc(C)cc4)C(=O)N23)cc1	none
Cc1cc(C(=O)N2CCN(S(=O)(=O)c3ccccc3F)CC2)c(C)o1	none
Cc1nc2nc(C)c(NS(=O)(=O)c3ccc(C4CCCCC4)cc3)c(=O)n2[nH]1	none
